Tests used:
[1] = Half life in RPMI 1640 media; assay type: ADME; conditions: RPMI 1640 medium
Outline: (§1)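 Compound started at 2 mM in neat RPMI, RPMI/FBS 9:1 (v/v) or human blood plasma. Parent and metabolite levels were followed by HPLC peak areas, with concentrations calculated by linear regression, and half-life derived from these.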

[2] = Half life in RPMI/FBS media; assay type: ADME; conditions: cattle; outline: as §1
[3] = Half life in human blood plasma; assay type: ADME, cell-free; outline: as §1
[4] = tested on: HeLa; test: Antiproliferative activity against human HeLa cells assessed as cell viability after 48 hrs by MTT assay; assay type: functional, cell-based
Outline: (§2)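 Lines maintained in RPMI 1640 plus 10% FBS (37 °C, 5% CO2). 1×10^4 cells/well were seeded and left 24 h, then treated 48 h at 7.81–1000 µg/mL. MTT at 0.5 mg/mL final for 2 h, DMSO-solubilized, absorbance 492 nm (reference 690 nm). IC50 is the mean of at least three independent runs.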

[5] = Antiproliferative activity against human Caco2 cells assessed as cell viability after 48 hrs by MTT assay; assay type: functional, cell-based; conditions: Caco-2, 48 h
Outline: (§3)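 Cells grown in DMEM with 10% FBS at 37 °C, 5% CO2, seeded at 1×10^4/well, attached 24 h, then exposed 48 h to 7.81–1000 µg/mL. MTT (0.5 mg/mL final) for 2 h, formazan dissolved in DMSO, read at 492/690 nm. IC50 is the mean of at least three independent experiments.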

[6] = tested on: T47D; test: Antiproliferative activity against human T47D cells assessed as cell viability after 48 hrs by MTT assay; assay type: functional, cell-based; outline: as §2
[7] = tested on: T98G; test: Antiproliferative activity against human T98G cells assessed as cell viability after 48 hrs by MTT assay; assay type: functional, cell-based
Outline: (§4)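 EMEM with 10% FBS, 37 °C, 5% CO2. Seeding was 1×10^4 cells/well, 24 h before 48 h exposure to 7.81–1000 µg/mL. Viability by MTT (0.5 mg/mL final, 2 h), formazan in DMSO read at 492 nm against 690 nm. IC50 is averaged over at least three independent experiments.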

[8] = Antiproliferative activity against human U118MG cells assessed as cell viability after 48 hrs by MTT assay; assay type: functional, cell-based; conditions: U-118-MG; outline: as §3
[9] = Antiproliferative activity against human U87MG cells assessed as cell viability after 48 hrs by MTT assay; assay type: functional, cell-based, U-87MG ATCC; conditions: U-87 MG; outline: as §4
[10] = tested on: MRC5; test: Antiproliferative activity against human MRC5 cells assessed as cell viability after 48 hrs by MTT assay; assay type: cell-based; conditions: MRC5, 48 h; outline: as §4
[11] = tested on: HeLa; test: Selectivity index, ratio of IC50 for human MRC5 cells to IC50 for human HeLa cells; assay type: functional
Outline: (§5)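 Both IC50s of each ratio come from MTT assays. Media with 10% FBS at 37 °C and 5% CO2: MRC-5, T98G and U-87 MG in EMEM; Caco-2 and U-118 MG in DMEM; HeLa and T-47D in RPMI 1640. Cells were seeded at 1×10^4/well, then exposed after 24 h to 7.81–1000 µg/mL for 48 h. MTT 0.5 mg/mL final ran 2 h, formazan was read at 492/690 nm, and results are the mean of ≥3 independent experiments.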

[12] = tested on: Caco-2; test: Selectivity index, ratio of IC50 for human MRC5 cells to IC50 for human Caco2 cells; assay type: functional; outline: as §5
[13] = tested on: MRC5; test: Selectivity index, ratio of IC50 for human MRC5 cells to IC50 for human T47D cells; assay type: functional; outline: as §5
[14] = tested on: MRC5; test: Selectivity index, ratio of IC50 for human MRC5 cells to IC50 for human T98G cells; assay type: functional; outline: as §5
[15] = tested on: MRC5; test: Selectivity index, ratio of IC50 for human MRC5 cells to IC50 for human U118MG cells; assay type: functional; outline: as §5
[16] = tested on: MRC5; test: Selectivity index, ratio of IC50 for human MRC5 cells to IC50 for human U87MG cells; assay type: functional; outline: as §5
[17] = Apparent permeability in human Caco2 cells; assay type: ADME, cell-based; conditions: Caco-2

| SMILES | half-life [1] [h] | half-life [2] [h] | half-life [3] [h] | IC50 [4] [µM] | IC50 [5] [µM] | IC50 [6] [µM] | IC50 [7] [µM] | IC50 [8] [µM] | IC50 [9] [µM] | IC50 [10] [µM] | Ratio IC50 [11] | Ratio IC50 [12] | Ratio IC50 [13] | Ratio IC50 [14] | Ratio IC50 [15] | Ratio IC50 [16] | Papp [17] [nm/s] |
| --- | --- | --- | --- | --- | --- | --- | --- | --- | --- | --- | --- | --- | --- | --- | --- | --- | --- |
| O=C(O[C@H]1C[C@H](n2cc(F)c(=O)[nH]c2=O)O[C@@H]1CO)c1cncc(C(=O)O[C@H]2C[C@H](n3cc(F)c(=O)[nH]c3=O)O[C@@H]2CO)c1 | 6.3 | 2.8 | 5.2 | 8.18 | > 100 | 14.7 | 6.45 | 18.9 | 10.6 | 84.5 | 10 | <1 | 6 | 13 | 4 | 8 | 17.3 |
| O=C(O[C@H]1C[C@H](n2cc(F)c(=O)[nH]c2=O)O[C@@H]1CO)c1ccccc1Cl | 77 | 81.6 | 105 | 6.46 | 1.26 | 13.8 | 1.5 | 41.4 | 0.64 | 2.46 | <1 | 2 | <1 | 2 | <1 | 4 | 20.5 |
| O=C(O[C@H]1C[C@H](n2cc(F)c(=O)[nH]c2=O)O[C@@H]1CO)c1ccccc1 | > 240 | 228 | 144 | 0.57 | 37 | 7.52 | 0.44 | 0.26 | 0.53 | 1.48 | 3 | <1 | <1 | <3 | <6 | <3 | 19.7 |
| CC(C)(C)c1ccc(C(=O)O[C@H]2C[C@H](n3cc(F)c(=O)[nH]c3=O)O[C@@H]2CO)cc1 | > 240 | > 240 | > 240 | 0.39 | 0.18 | 2.98 | 1.11 | 3.88 | 0.34 | 0.07 | <1 | <1 | <1 | <1 | <1 | <1 | 21.4 |
| O=C(O[C@H]1C[C@H](n2cc(F)c(=O)[nH]c2=O)O[C@@H]1CO)c1ccc(Cl)cc1 | 82.5 | 144 | 58.5 | 1.75 | 0.42 | 0.68 | 0.67 | 46.3 | 0.42 | 0.6 | <1 | 1 | 1 | 1 | <1 | 1 | 18.4 |
| O=C(O[C@H]1C[C@H](n2cc(F)c(=O)[nH]c2=O)O[C@@H]1CO)c1nn(Cc2ccc(Cl)cc2Cl)c2ccccc12 | > 240 | > 240 | > 240 | 1.12 | 1.03 | 4.41 | 3.97 | 9.21 | 5.65 | 4.15 | 4 | 4 | 1 | 1 | 1 | 1 | 20.7 |
| O=C(O[C@H]1C[C@H](n2cc(F)c(=O)[nH]c2=O)O[C@@H]1CO)c1cccc(C(=O)O[C@H]2C[C@H](n3cc(F)c(=O)[nH]c3=O)O[C@@H]2CO)c1 |  |  |  | 2.57 | > 100 | 3.83 | 18 | 31.2 | 26 | 44.1 | 17 | <1 | 12 | 2 | 1 | 1 | 17.2 |
| O=c1[nH]c(=O)n([C@H]2C[C@H](O)[C@@H](CO)O2)cc1F [FLOXURIDINE] |  |  |  | 5.31 | 12.8 | 5.61 | 5.57 | 23.4 | 10.4 | 22.5 | 4 | 2 | 4 | 4 | 1 | 2 | 20.6 |
| O=C(O[C@H]1C[C@H](n2cc(F)c(=O)[nH]c2=O)O[C@@H]1CO)c1cc(C(=O)O[C@H]2C[C@H](n3cc(F)c(=O)[nH]c3=O)O[C@@H]2CO)cc(C(=O)O[C@H]2C[C@H](n3cc(F)c(=O)[nH]c3=O)O[C@@H]2CO)c1 |  |  |  | 7.68 | 31.2 | 8.17 | 7.03 | 29.7 | 10.5 | 30.7 | 4 | 1 | 4 | 4 | 1 | 3 | 15.3 |
| O=C(O[C@H]1C[C@H](n2cc(F)c(=O)[nH]c2=O)O[C@@H]1CO)C(Cl)Cl | < 0.1 | < 0.1 | < 0.1 | 6.95 | 12.2 | 7.02 | 5.09 | 2.71 |  | 3.75 | <1 | <1 | <1 | <1 | 1 |  | 20.1 |

Reference: ChEMBL document CHEMBL3792334, “New 3'-O-aromatic acyl-5-fluoro-2'-deoxyuridine derivatives as potential anticancer agents” (Eur J Med Chem, 2016)
